The source made the active and inactive calls. The rule behind the calls is not given here.
Key:
Mus musculus [1] = assay: In vivo inhibition of mTORC2-mediated phosphorylation of AKT at […] in human PC3 cells xenografted into athymic nude mouse at 100 mg/kg, po after 24 hrs by Western blotting analysis relative to control; format: functional; conditions: PC-3, 24 h
How it was run: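 Human PC-3 cells were implanted subcutaneously into the hindflank of male nude mice aged 5−8 weeks, at 3 × 10^6 cells (passages 10−14, >95% viability) in ice-cold HBSS. At a tumor size of 200−500 mg, mice got one oral 100 mg/kg dose. Tumors were taken at 1, 4, 8, 16, 24 and 32 h. Lysates (n = 5 per group) were pooled, and phospho-AKT (T308) was read by Western blot, normalized to α-tubulin.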

[2] = AUC (0 to infinity) in CD rat at 3 mg/kg, iv; format: ADME, organism-based; parameters: time infinity, dose 3 mg/kg, route intravenous; conditions: plasma
How it was run: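 Single-dose PK: female athymic nude mice (10 mg/kg), female CD rats and male beagle dogs (3 mg/kg), male cynomolgus monkeys (3 mg/kg), given iv and by oral gavage. Solution in EPW (5% ethanol/45% PEG400/water), with 1:2 HCl (m/m) for mouse, rat and dog and 1:1.5 HCl (m/m) for monkey. Plasma levels followed over 24 h.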

Mus musculus [3] = assay: In vivo inhibition of mTORC1-mediated phosphorylation of 4EBP1 at ([…]) in human PC3 cells xenografted into athymic nude mouse at 100 mg/kg, po after 4 hrs by Western blotting analysis relative to control; format: functional; conditions: PC-3, 4 h
How it was run: (§1)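 PC-3 cells grown in DMEM with 20% FBS were implanted subcutaneously at 3 × 10^6 cells in ice-cold HBSS into the hindflank of 5−8 week old male nude mice. At tumor size 200−500 mg, mice received a single oral dose of 100 mg/kg. Plasma and tumors were collected at 1, 4, 8, 16, 24 and 32 h. Tumor lysates from each group (n = 5) were pooled. Phospho-proteins were quantified by Western blot and normalized to α-tubulin.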

[4] = Oral bioavailability in Beagle dog at 3 mg/kg; format: ADME, organism-based, Canis lupus familiaris; conditions: in vivo
How it was run: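 For single-dose PK, compound was given intravenously and by oral gavage as a solution in EPW (5% ethanol/45% PEG400/water + 1:2 HCl m/m). Doses were 10 mg/kg in female athymic nude mice and 3 mg/kg in female CD rats and male beagle dogs.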

Mus musculus [5] = assay: In vivo inhibition of mTORC1-mediated phosphorylation of pS6 at (serine 240/244) in human MCF7 cells xenografted into athymic nude mouse at 100 mg/kg, po after 24 hrs by Western blotting analysis relative to control; format: functional; conditions: MCF7, 24 h
How it was run: (§2)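 MCF-7 cells (DMEM, 10% FBS) were implanted subcutaneously at 5 × 10^6 cells in 50% cold HBSS/50% growth-factor-reduced matrigel into the hindflank of 5−8 week old female nude mice. At tumor size 40−150 mg, mice received a single oral dose of 100 mg/kg. Tumor lysates were pooled per group. Phospho-AKT (S473, T308), p70S6K (T389), S6 (S240/244) and 4E-BP1 (T37/46) were measured by Western blot normalized to α-tubulin.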

[6] = target: Serine/threonine-protein kinase mTOR (Homo sapiens) (UniProt P42345); assay: Competitive inhibition of mTOR (unknown origin) in presence of ATP
Mus musculus [7] = assay: In vivo inhibition of mTORC1-mediated phosphorylation of 4EBP1 at ([…]) in human MCF7 cells xenografted into athymic nude mouse at 100 mg/kg, po after 8 hrs by Western blotting analysis relative to control; format: functional; conditions: MCF7, 8 h; how it was run: as §2
[8] = target: Platelet-derived growth factor receptor beta (Homo sapiens, UniProt P09619); assay: Inhibition of PDGFRbeta (unknown origin)
Plasma = assay: Plasma concentration in athymic mouse plasma xenografted with human MCF7 cells at 100 mg/kg, po after 32 hrs; format: ADME, organism-based; parameters: dose 100 mg/kg, route oral; conditions: in vivo, BLD = below limit of detection
How it was run: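 MCF-7 cells (5 × 10^6, in 50% cold HBSS/50% growth-factor-reduced matrigel) were implanted subcutaneously in the hindflank of 5–8 week old female nude mice. At 40–150 mg tumour size, mice received a single oral dose of 100 mg/kg, and plasma was sampled at the listed times after dosing.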

[9] = Drug uptake in tumor of athymic mouse xenografted with human PC3 cells at 100 mg/kg, po after 4 hrs; format: ADME, organism-based, Neoplasm, PC-3; parameters: dose 100 mg/kg, route oral; conditions: read-out: Drug uptake
How it was run: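 PC-3 cells (3 × 10⁶, passages 10–14, in ice-cold HBSS) were implanted sc in 5–8 week old male nude mice. Tumors of 200–500 mg received a single oral 100 mg/kg dose. Plasma and tumor were collected at 1, 4, 8, 16, 24 and 32 h and homogenized in buffer. Lysates were pooled per group (n = 5), and phospho-proteins were measured by Western blot normalized to α-tubulin.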

Mus musculus [10] = assay: In vivo inhibition of mTORC1-mediated phosphorylation of p70S6K at […] in human PC3 cells xenografted into athymic nude mouse at 100 mg/kg, po after 24 hrs by Western blotting analysis relative to control; format: functional; conditions: PC-3, 24 h; how it was run: as §1
Mus musculus [11] = assay: In vivo inhibition of mTORC1-mediated phosphorylation of 4EBP1 at ([…]) in human MCF7 cells xenografted into athymic nude mouse at 100 mg/kg, po after 16 hrs by Western blotting analysis relative to control; format: functional; conditions: MCF7, 16 h
[12] = Drug uptake in tumor of athymic mouse xenografted with human MCF7 cells at 100 mg/kg, po after 8 hrs; format: ADME, organism-based, Neoplasm; parameters: dose 100 mg/kg, route oral; conditions: read-out: Drug uptake
[13] = target: ATP-dependent translocase ABCB1 (Homo sapiens, UniProt P08183); assay: Activity at P-glycoprotein (unknown origin)
Mus musculus [14] = assay: In vivo inhibition of mTORC2-mediated phosphorylation of AKT at […] in human MCF7 cells xenografted into athymic nude mouse at 100 mg/kg, po after 4 hrs by Western blotting analysis relative to control; format: functional; conditions: MCF7, 4 h
How it was run: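 Human MCF-7 cells were implanted subcutaneously into the hindflank of female nude mice aged 5−8 weeks, at 5 × 10^6 cells in 50% cold HBSS/50% growth-factor-reduced matrigel. At a tumor size of 40−150 mg, mice got one oral dose. Tumor lysates were pooled per group. Phospho-AKT (T308) was read by Western blot and normalized to α-tubulin.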

[15] = target: ALK tyrosine kinase receptor (Homo sapiens, UniProt Q9UM73); assay: Inhibition of ALK (unknown origin)
Mus musculus [16] = assay: In vivo inhibition of mTORC1-mediated phosphorylation of 4EBP1 at ([…]) in human PC3 cells xenografted into athymic nude mouse at 100 mg/kg, po after 1 hr by Western blotting analysis relative to control; format: functional; conditions: PC-3, 1 h; how it was run: as §1
[17] = Volume of distribution at steady state in cynomolgus monkey at 3 mg/kg, iv; format: ADME, organism-based, Macaca fascicularis; parameters: dose 3 mg/kg, route intravenous; conditions: in vivo, read-out: Vdss
Mus musculus [18] = assay: In vivo inhibition of mTORC1-mediated phosphorylation of pS6 at (serine 240/244) in human PC3 cells xenografted into athymic nude mouse at 100 mg/kg, po after 16 hrs by Western blotting analysis relative to control; format: functional; conditions: PC-3, 16 h; how it was run: as §1
Mus musculus [19] = assay: In vivo inhibition of mTORC1-mediated phosphorylation of pS6 at (serine 240/244) in human MCF7 cells xenografted into athymic nude mouse at 100 mg/kg, po after 32 hrs by Western blotting analysis relative to control; format: functional; conditions: MCF7, 32 h; how it was run: as §2

Chain of ALK tyrosine kinase receptor (Q9UM73 whole entry): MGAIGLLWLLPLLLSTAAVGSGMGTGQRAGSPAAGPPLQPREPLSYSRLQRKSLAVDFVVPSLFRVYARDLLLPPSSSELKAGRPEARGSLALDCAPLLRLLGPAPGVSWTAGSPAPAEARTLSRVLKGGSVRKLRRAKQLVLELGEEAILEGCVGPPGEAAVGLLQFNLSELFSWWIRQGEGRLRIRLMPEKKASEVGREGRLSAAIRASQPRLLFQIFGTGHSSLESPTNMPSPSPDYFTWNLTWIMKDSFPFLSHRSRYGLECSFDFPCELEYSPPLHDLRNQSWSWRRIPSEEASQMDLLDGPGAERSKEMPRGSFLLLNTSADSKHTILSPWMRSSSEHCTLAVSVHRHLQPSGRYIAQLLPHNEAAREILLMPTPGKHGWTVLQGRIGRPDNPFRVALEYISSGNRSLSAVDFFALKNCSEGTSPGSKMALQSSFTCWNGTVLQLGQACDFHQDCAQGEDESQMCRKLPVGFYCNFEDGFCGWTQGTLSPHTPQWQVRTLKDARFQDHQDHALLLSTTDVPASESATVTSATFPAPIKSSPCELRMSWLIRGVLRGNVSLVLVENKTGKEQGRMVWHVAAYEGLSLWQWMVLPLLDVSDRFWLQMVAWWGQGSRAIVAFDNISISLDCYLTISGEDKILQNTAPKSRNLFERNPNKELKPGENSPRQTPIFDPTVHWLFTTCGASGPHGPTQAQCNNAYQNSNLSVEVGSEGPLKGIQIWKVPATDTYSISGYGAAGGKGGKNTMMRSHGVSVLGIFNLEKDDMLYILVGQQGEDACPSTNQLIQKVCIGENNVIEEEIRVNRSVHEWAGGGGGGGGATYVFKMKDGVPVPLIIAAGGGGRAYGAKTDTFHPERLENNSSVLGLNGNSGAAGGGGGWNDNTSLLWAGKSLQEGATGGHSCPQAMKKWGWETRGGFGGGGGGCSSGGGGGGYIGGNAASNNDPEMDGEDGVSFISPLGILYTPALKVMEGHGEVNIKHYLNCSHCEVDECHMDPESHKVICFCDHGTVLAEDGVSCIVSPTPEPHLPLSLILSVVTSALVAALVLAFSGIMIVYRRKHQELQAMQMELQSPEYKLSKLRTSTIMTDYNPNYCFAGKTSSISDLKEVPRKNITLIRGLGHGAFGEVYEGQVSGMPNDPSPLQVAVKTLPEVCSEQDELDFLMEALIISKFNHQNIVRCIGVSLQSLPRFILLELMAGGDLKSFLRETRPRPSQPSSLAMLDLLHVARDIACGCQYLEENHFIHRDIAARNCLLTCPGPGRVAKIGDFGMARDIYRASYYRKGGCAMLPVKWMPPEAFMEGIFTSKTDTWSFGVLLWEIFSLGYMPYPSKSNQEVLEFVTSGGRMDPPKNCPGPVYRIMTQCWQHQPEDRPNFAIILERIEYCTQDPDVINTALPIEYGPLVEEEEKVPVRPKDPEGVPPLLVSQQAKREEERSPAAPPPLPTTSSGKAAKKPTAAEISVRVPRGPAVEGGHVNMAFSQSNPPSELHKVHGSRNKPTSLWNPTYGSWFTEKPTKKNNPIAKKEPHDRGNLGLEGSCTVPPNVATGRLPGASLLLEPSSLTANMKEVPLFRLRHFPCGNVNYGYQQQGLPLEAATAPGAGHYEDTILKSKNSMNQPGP
Chain of ATP-dependent translocase ABCB1 (P08183 whole entry): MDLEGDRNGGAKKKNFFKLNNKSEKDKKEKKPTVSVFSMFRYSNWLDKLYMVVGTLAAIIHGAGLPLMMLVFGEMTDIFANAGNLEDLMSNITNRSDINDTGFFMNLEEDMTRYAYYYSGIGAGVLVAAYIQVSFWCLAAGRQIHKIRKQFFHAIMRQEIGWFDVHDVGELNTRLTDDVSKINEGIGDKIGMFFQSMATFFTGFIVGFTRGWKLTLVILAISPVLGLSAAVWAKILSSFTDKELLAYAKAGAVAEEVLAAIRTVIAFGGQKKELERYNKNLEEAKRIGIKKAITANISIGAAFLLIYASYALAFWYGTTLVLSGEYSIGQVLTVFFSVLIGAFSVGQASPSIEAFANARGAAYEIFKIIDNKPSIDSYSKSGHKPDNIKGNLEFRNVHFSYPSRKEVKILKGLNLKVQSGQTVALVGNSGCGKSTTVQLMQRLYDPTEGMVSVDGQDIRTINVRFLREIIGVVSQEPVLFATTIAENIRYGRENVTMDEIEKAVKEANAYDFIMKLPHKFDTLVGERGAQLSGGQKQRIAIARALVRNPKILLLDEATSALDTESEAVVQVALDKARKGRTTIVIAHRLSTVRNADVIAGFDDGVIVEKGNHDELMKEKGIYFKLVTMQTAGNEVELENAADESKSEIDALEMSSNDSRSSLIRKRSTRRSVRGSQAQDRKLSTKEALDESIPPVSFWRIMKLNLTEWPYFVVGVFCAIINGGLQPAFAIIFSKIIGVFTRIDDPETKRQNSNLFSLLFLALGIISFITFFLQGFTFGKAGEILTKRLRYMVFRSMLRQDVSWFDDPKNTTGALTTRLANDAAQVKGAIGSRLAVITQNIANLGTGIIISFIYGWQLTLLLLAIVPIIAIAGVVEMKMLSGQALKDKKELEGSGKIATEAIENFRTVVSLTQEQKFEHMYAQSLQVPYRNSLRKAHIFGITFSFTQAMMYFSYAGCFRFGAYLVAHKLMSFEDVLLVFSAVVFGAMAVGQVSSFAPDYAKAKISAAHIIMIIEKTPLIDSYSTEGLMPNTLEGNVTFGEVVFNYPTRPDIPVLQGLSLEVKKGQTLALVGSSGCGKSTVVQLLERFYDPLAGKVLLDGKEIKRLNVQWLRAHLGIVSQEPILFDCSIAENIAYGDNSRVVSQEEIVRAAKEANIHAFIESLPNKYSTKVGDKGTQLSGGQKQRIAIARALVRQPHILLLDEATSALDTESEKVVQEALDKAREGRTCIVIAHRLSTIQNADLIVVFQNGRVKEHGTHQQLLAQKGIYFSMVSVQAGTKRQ
Chain of Platelet-derived growth factor receptor beta (P09619 whole entry): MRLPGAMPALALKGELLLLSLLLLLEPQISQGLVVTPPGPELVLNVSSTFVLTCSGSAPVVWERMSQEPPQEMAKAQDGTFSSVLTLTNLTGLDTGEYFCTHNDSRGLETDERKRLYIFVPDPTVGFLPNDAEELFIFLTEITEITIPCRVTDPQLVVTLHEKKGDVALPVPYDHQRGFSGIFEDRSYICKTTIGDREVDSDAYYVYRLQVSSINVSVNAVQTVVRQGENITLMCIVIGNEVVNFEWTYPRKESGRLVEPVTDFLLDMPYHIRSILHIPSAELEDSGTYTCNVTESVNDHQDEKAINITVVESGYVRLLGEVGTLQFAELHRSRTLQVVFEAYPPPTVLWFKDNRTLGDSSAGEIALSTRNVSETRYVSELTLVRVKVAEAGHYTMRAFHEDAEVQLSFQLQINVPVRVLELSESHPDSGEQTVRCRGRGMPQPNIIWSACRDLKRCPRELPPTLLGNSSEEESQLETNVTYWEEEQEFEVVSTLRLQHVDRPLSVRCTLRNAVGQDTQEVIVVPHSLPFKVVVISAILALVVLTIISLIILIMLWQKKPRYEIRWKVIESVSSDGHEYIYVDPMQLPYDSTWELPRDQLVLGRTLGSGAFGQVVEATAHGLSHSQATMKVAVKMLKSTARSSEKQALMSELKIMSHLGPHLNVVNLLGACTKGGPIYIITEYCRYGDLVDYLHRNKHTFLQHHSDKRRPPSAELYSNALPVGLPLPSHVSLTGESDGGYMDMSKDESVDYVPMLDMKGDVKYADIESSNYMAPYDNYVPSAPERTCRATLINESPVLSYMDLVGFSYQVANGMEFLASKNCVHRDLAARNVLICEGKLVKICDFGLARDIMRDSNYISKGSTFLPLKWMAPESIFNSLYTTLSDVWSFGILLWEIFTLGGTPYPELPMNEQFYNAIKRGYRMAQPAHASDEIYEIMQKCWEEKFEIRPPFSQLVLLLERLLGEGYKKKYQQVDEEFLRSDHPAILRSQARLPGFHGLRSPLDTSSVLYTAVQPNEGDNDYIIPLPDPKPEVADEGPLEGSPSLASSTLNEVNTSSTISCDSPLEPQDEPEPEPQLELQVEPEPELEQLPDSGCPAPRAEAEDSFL

Work on `Cc1c(C(=O)N2CCOc3ccc(-c4ccc(N)nc4)cc3C2)ccc(S(C)(=O)=O)c1F` yielded an inhibition in vivo at 100 mg/kg (Mus musculus [1]) of 11%, an AUC(0-inf) [2] of 3.72 µM·h and an inhibition in vivo at 100 mg/kg (Mus musculus [3]) of 84%. The bioavailability [4] was 69.6%, the inhibition in vivo at 100 mg/kg (Mus musculus [5]) was -24% and the inhibition [6] was “Active”. The inhibition in vivo at 100 mg/kg (Mus musculus [7]) was 88%, the IC50 [8] was greater than 3.5 µM and the Cp (Plasma) was “BLD”. It also gave a concentration at 4 h [9] of 18.6 µM, an inhibition in vivo at 100 mg/kg (Mus musculus [10]) of 11% and an inhibition in vivo at 100 mg/kg (Mus musculus [11]) of 56%. For the same compound, the concentration at 8 h [12] was 16.6 µM, the Activity [13] was greater than 20 µM and the inhibition in vivo at 100 mg/kg (Mus musculus [14]) was 13%. It also gave an IC50 [15] greater than 3.5 µM, an inhibition in vivo at 100 mg/kg (Mus musculus [16]) of 94% and a Vd [17] of 6.42 L/kg. The inhibition in vivo at 100 mg/kg (Mus musculus [18]) was 71% and the inhibition in vivo at 100 mg/kg (Mus musculus [19]) was -3%.

— ChEMBL document CHEMBL2331117 (J Med Chem, 2013)
